Data taken from ChEMBL document CHEMBL2346534, “Design, synthesis and in vitro anti-proliferative activity of 4,6-quinazolinediamines as potent EGFR-TK inhibitors” (Eur J Med Chem, 2013).

Tests used:
Format in all cases: functional
[1] = system: OVCAR-5; test: Cytotoxicity against human OVCAR5 cells after 48 hrs by SRB assay; settings: OVCAR-5, 48 h
Outline: (§1)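 NCI 60-panel five-dose screen. Cells in RPMI 1640 with 5% FBS and 2 mM L-glutamine are plated at 5000–40,000 cells/well by doubling time and preincubated 24 h at 37 °C in 5% CO2. Drug in DMSO is tested at 0.01, 0.1, 1, 10 and 100 μM for 48 h. Cells are TCA-fixed, stained with SRB and read at 515 nm. GI50 is the concentration giving 50% reduction in net protein increase relative to time-zero and control plates.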

[2] = system: MDA-MB-231; test: Cytotoxicity against human MDA-MB-231/ATCC cells after 48 hrs by SRB assay; settings: MDA-MB-231, 48 h
Outline: (§2)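 NCI 60-panel five-dose screen. Cells in RPMI 1640 with 5% FBS and 2 mM L-glutamine, plated at 5000–40,000 cells/well by doubling time, preincubated 24 h at 37 °C/5% CO2. Drug from DMSO stock added at 0.01, 0.1, 1, 10 and 100 µM, then 48 h. TCA fixation, SRB stain, absorbance at 515 nm, time-zero plates included. GI50 = 50% reduction in net protein increase versus control.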

[3] = system: OVCAR-4; test: Cytotoxicity against human OVCAR4 cells after 48 hrs by SRB assay; settings: OVCAR-4, 48 h; outline: as §1
[4] = system: MOLT-4; test: Cytotoxicity against human MOLT4 cells after 48 hrs by SRB assay; settings: MOLT-4, 48 h; outline: as §1
[5] = system: U-251; test: Cytotoxicity against human U251 cells after 48 hrs by SRB assay; settings: U-251, 48 h
Outline: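 NCI 60 five-dose screen. Cells in RPMI 1640 with 5% FBS and 2 mM L-glutamine, plated at 5000–40,000 cells/well by doubling time, pre-incubated 24 h at 37 °C, 5% CO2. Time-zero plates TCA-fixed at drug addition. Final concentrations 0.01, 0.1, 1, 10 and 100 µM (DMSO stock), 48 h exposure. TCA fixation, 0.4% SRB stain, absorbance 515 nm. GI50 from [(Ti−Tz)/(C−Tz)]×100 = 50.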

[6] = system: CCRF-CEM; test: Cytotoxicity against human CCRF-CEM cells after 48 hrs by SRB assay; outline: as §2
[7] = read-out: LC50 (the source's name)

## NC(=O)Nc1ccc2ncnc(Nc3ccc(Cl)cc3)c2c1
[1]
  GI50: 15.2 µM
  TGI: 90.3 µM
[1]; [7]
  CC50: > 100 µM
[2]
  GI50: 8.92 µM
  TGI: 37.7 µM
[2]; [7]
  CC50: > 100 µM
[3]
  GI50: 9.14 µM
  TGI: > 100 µM
[3]; [7]
  CC50: > 100 µM
[4]
  GI50: 18.1 µM
  TGI: 87.1 µM
[4]; [7]
  CC50: > 100 µM
[5]
  GI50: 23.9 µM
  TGI: > 100 µM
[5]; [7]
  CC50: > 100 µM
[6]
  GI50: 16.4 µM
  TGI: > 100 µM
[6]; [7]
  CC50: > 100 µM
